According to ChEMBL document CHEMBL1255454, “Systematic approach to optimizing specifically targeted antimicrobial peptides against Streptococcus mutans” (2010):
Converted amounts (≈) assume the structure as drawn. The source made the active and inactive calls. The rule behind the calls is not given here. Square brackets hold non-standard residues; d marks the D form. Peptide text beside a SMILES is read from it. Aoc = NCCCCCCCC(=O)O

Assays:
[1] = tested on: Streptococcus mitis; assay: Antimicrobial activity against Streptococcus mitis ATCC 903 after 16 to 20 hrs by broth microdilution assay; assay type: functional
Summary of the method: (§1)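 Broth microdilution. Twofold peptide dilutions were made in 50% BHI–50% sterile water for oral streptococci and in 1× Mueller-Hinton broth for the other bacteria. First round 500 to 0.97 µg/ml; a second round of 64 to 0.5 µg/ml was run in some cases, reporting its mode. Inoculum ~1 × 10^5 CFU/ml, 37°C for 16–20 h. Read A600; MIC taken as complete inhibition or ≥90% turbidity reduction versus peptide-free control.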

[2] = tested on: Streptococcus mutans; assay: Antimicrobial activity against Streptococcus mutans UA159 after 16 to 20 hrs by broth microdilution assay; assay type: functional; summary of the method: as §1
[3] = tested on: Pseudomonas aeruginosa; assay: Antimicrobial activity against Pseudomonas aeruginosa PAK after 16 to 20 hrs by broth microdilution assay; assay type: functional; summary of the method: as §1
[4] = tested on: Staphylococcus aureus; assay: Antimicrobial activity against methicillin-resistant Staphylococcus aureus after 16 to 20 hrs by broth microdilution assay; assay type: functional
Summary of the method: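 MRSA grown aerobically in BHI at 37°C. Broth microdilution: 2-fold peptide dilutions in 1× Mueller-Hinton broth, first round 500 to 0.97 µg/ml; if activity below 62.5 µg/ml, sometimes a second round at 64 to 0.5 µg/ml, reporting the mode. Inoculum ~1 × 10^5 CFU/ml, 37°C for 16-20 h. A600 read. MIC = lowest concentration giving complete inhibition or ≥90% turbidity reduction versus peptide-free control.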

[5] = tested on: Streptococcus sanguinis; assay: Antimicrobial activity against Streptococcus sanguinis NY101 after 16 to 20 hrs by broth microdilution assay; assay type: functional; summary of the method: as §1
[6] = Antimicrobial activity against Streptococcus gordonii Challis DL1 after 16 to 20 hrs by broth microdilution assay; assay type: functional, Streptococcus gordonii str. Challis; summary of the method: as §1
[7] = tested on: Streptococcus mutans; assay: Antimicrobial activity against Streptococcus mutans UA159 assessed as inhibition of bacterial biofilm formation at 25 uM after 3 mins by fluorescence assay; assay type: functional
Summary of the method: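 S. mutans UA159 overnight culture was diluted 1:5,000 in TH with 1% sucrose and grown as biofilm for 24 h. Biofilms were exposed 3 min at room temperature to 25 µM fluorescein-labelled peptide in HEPES/NaHCO3/NaCl/MgCl2 buffer with 0.1% CTAB, pH 7.4, then washed twice. Green fluorescence images were taken and biofilm-associated green pixels quantified as binding intensity units.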

For H-LQLLKQLLKLLKQFSGGFIKHFIHRF-NH2, the MIC [1] was 32 µg/mL, the MIC [2] was 8 µg/mL and the MIC [3] was 32 µg/mL. It also gave an MIC [4] of 32 µg/mL, an MIC [5] of 16 µg/mL and an MIC [6] of 16 µg/mL.
For H-RWRWRWFGGGFIKHFIHRF-NH2, the MIC [1] was 32 µg/mL, the MIC [2] was 8 µg/mL and the MIC [3] was 62.5 µg/mL. For the same compound, the MIC [4] was 32 µg/mL, the MIC [5] was 32 µg/mL and the MIC [6] was 32 µg/mL.
H-IKQLLHFFQRF-NH2 gave an MIC [1] of 62.5 µg/mL, an MIC [2] of 24 µg/mL and an MIC [3] of 62.5 µg/mL. For the same compound, the MIC [4] was 62.5 µg/mL, the MIC [5] was 62.5 µg/mL and the MIC [6] was 32 µg/mL.
Compound H-FIKHFIHRFSGGLQLLKQLLKLLKQF-NH2 has an MIC [1] of 62.5 µg/mL, an MIC [2] of 16 µg/mL and an MIC [3] of 32 µg/mL. It also gave an MIC [4] of 32 µg/mL, an MIC [5] of 32 µg/mL and an MIC [6] of 8 µg/mL.
In the case of H-FKKFWKWFRRFGGGFIKHFIHRF-NH2, the MIC [1] is reported as 62.5 µg/mL, the MIC [2] is reported as 8 µg/mL and the MIC [3] is reported as 125 µg/mL. For the same compound, the MIC [4] was 32 µg/mL, the MIC [5] was 32 µg/mL and the MIC [6] was 125 µg/mL.
In the case of H-IKQLLHFFQRFGGGFIKHFIHRF-NH2, the MIC [1] is reported as 16 µg/mL, the MIC [2] is reported as 8 µg/mL and the MIC [3] is reported as 125 µg/mL. It also gave an MIC [4] of 62.5 µg/mL, an MIC [5] of 32 µg/mL and an MIC [6] of 32 µg/mL.
Compound H-RWRRLLKKLHHLLHSGGFIKHFIHRF-NH2 has an MIC [1] of 32 µg/mL, an MIC [2] of 8 µg/mL and an MIC [3] of 32 µg/mL. For the same compound, the MIC [4] was 32 µg/mL, the MIC [5] was 32 µg/mL and the MIC [6] was 16 µg/mL.
In the case of H-FIKHFIHRFSATRWRRLLKKLHHLLH-NH2, the inhibition [7] is reported as “Active”, the MIC [1] is reported as 32 µg/mL and the MIC [2] is reported as 16 µg/mL. It also gave an MIC [3] of 32 µg/mL, an MIC [4] of 16 µg/mL and an MIC [5] of 32 µg/mL. For the same compound, the MIC [6] was 32 µg/mL.
With H-RWRRLLKKLHHLLHSATFIKHFIHRF-NH2 the inhibition [7] was “Active”, the MIC [1] was 16 µg/mL and the MIC [2] was 8 µg/mL. For the same compound, the MIC [3] was 32 µg/mL, the MIC [4] was 32 µg/mL and the MIC [5] was 16 µg/mL. For the same compound, the MIC [6] was 16 µg/mL.
In the case of `CC[C@H](C)[C@H](NC(=O)[C@H](Cc1ccccc1)NC(=O)CCCCCCCNC(=O)[C@H](Cc1cnc[nH]1)NC(=O)[C@H](CC(C)C)NC(=O)[C@H](CC(C)C)NC(=O)[C@H](Cc1cnc[nH]1)NC(=O)[C@H](Cc1cnc[nH]1)NC(=O)[C@H](CC(C)C)NC(=O)[C@H](CCCCN)NC(=O)[C@H](CCCCN)NC(=O)[C@H](CC(C)C)NC(=O)[C@H](CC(C)C)NC(=O)[C@H](CCCNC(=N)N)NC(=O)[C@H](CCCNC(=N)N)NC(=O)[C@H](Cc1c[nH]c2ccccc12)NC(=O)[C@@H](N)CCCNC(=N)N)C(=O)N[C@@H](CCCCN)C(=O)N[C@@H](Cc1cnc[nH]1)C(=O)N[C@@H](Cc1ccccc1)C(=O)N[C@H](C(=O)N[C@@H](Cc1cnc[nH]1)C(=O)N[C@@H](CCCNC(=N)N)C(=O)N[C@@H](Cc1ccccc1)C(N)=O)[C@@H](C)CC` (H-RWRRLLKKLHHLLH[Aoc]FIKHFIHRF-NH2), the MIC [1] is reported as 32 µg/mL (≈ 9.78 µM), the MIC [2] is reported as 8 µg/mL (≈ 2.44 µM) and the MIC [3] is reported as 32 µg/mL (≈ 9.78 µM). For the same compound, the MIC [4] was 62.5 µg/mL (≈ 19.1 µM), the MIC [5] was 16 µg/mL (≈ 4.89 µM) and the MIC [6] was 16 µg/mL (≈ 4.89 µM).
`CC[C@H](C)[C@H](NC(=O)[C@H](Cc1ccccc1)NC(=O)[C@H](Cc1cnc[nH]1)NC(=O)[C@H](CCCCN)NC(=O)[C@@H](NC(=O)[C@@H](N)Cc1ccccc1)[C@@H](C)CC)C(=O)N[C@@H](Cc1cnc[nH]1)C(=O)N[C@@H](CCCNC(=N)N)C(=O)N[C@@H](Cc1ccccc1)C(=O)NCCCCCCCC(=O)N[C@@H](CC(C)C)C(=O)N[C@@H](CCC(N)=O)C(=O)N[C@@H](CC(C)C)C(=O)N[C@@H](CC(C)C)C(=O)N[C@@H](CCCCN)C(=O)N[C@@H](CCC(N)=O)C(=O)N[C@@H](CC(C)C)C(=O)N[C@@H](CC(C)C)C(=O)N[C@@H](CCCCN)C(=O)N[C@@H](CC(C)C)C(=O)N[C@@H](CC(C)C)C(=O)N[C@@H](CCCCN)C(=O)N[C@@H](CCC(N)=O)C(=O)N[C@@H](Cc1ccccc1)C(N)=O` (H-FIKHFIHRF[Aoc]LQLLKQLLKLLKQF-NH2) gave an MIC [1] of 62.5 µg/mL (≈ 20.2 µM), an MIC [2] of 16 µg/mL (≈ 5.17 µM) and an MIC [3] of 62.5 µg/mL (≈ 20.2 µM). The MIC [4] was 62.5 µg/mL (≈ 20.2 µM), the MIC [5] was 32 µg/mL (≈ 10.3 µM) and the MIC [6] was 32 µg/mL (≈ 10.3 µM).
In the case of H-FIKHFIHRFSGGRWRWRWF-NH2, the MIC [1] is reported as 32 µg/mL, the MIC [2] is reported as 8 µg/mL and the MIC [3] is reported as 62.5 µg/mL. The MIC [4] was 32 µg/mL, the MIC [5] was 32 µg/mL and the MIC [6] was 32 µg/mL.
